According to the EternaBench riboswitch data:

System: MS2 coat protein
Test: apparent Kd, MS2 coat protein; higher = weaker binding; RNA-MaP array; FMN 200 µM where present
Procedure, shortened: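 Designs were transcribed by stalled E. coli RNA polymerase on Illumina sequencing-chip clusters. They were titrated with SNAP-549-labelled MS2 coat protein from 0.7 or 1.5 nM, doubling to 3 µM, without and then with constant ligand. Buffer: 100 mM Tris-HCl pH 7.5, 80 mM KCl, 4 mM MgCl2, BSA, DTT, yeast tRNA, Tween-20. Green signal was normalised to red-channel RNA signal and control-cluster median Fmax. Apparent Kd is the median of filtered per-cluster binding-curve fits.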

[1] = designed as: OFF switch for flavin mononucleotide, no ligand
[2] = ligand present: flavin mononucleotide, designed as: OFF switch for flavin mononucleotide
[3] = designed as: ON switch for flavin mononucleotide, no ligand
[4] = ligand present: flavin mononucleotide, designed as: ON switch for flavin mononucleotide

Sequence	apparent Kd [1]	apparent Kd [2]	apparent Kd [3]	apparent Kd [4]
GCUGGACAAGGAUAUACAUUCGUGCUUCGGCACGUAAGAUCACAUGAGGAUCACCCAUGUAGAAGGUGUCCAGC	67.8 nM	612 nM		
ACAUGAAAUCGAGGAUAUGCAAAAAAAAAAAAAGCAGAAGGCGAAAAAAAAACUCGAAAAAACAUGAGGAUCACCCAUGUAAAA	26.4 nM	22.9 nM		
GGACCGCGUAGAAUUAGCGGCCGGCAGGAUAUGACAUGAGGAUCACCCAUGUGAACUCCAUUGGGUCAGAAGGGCCACGACACA	20.6 nM	96.4 nM		
AUGCUUUAUGUAGGAUAUGCAUACUGUUAGUAUGCAGAAGGACAUGAGGAUCACCCAUGUAUAUUAUUAUUACAUAUCAUACAU	26 nM	311 nM		
GCACUGGAUGUAGGAUAUCAGGACGAUAAGUCCUGAGAAGGACAUGAGGAUCACCCAUGUAAAACUCCACCAGUGCAUAAUAUA	13.1 nM	17.9 nM		
CUAUUUAAGCAGAAGGCGUGGGAGAGAUUCACACGAGGAUAUGCGAUAACGGCGUAUGACAUGAGGAUCACCCAUGUACGUGCG			5.83 nM	4.91 nM
GCUUGUGGGCAAGGAUAUCCUACGUUGUUCUGGUUCGUGUCUGUCACAUGAGGAUCACCCAUGUGGGAGAAGGUGCAUUUGGUG	19.7 nM	17.1 nM		
GGGUACCUGACAUGAGGAUCACCCAUGUCGUGCCUCUGCGGCAAGGAUAUGAUCGCUCGUGUAGGUCAGAAGGUGCCGUUGUUA			66.2 nM	6.7 nM
ACAACAGGCAGAGGAUAUGACUGGGUAGGAGUAACAUGAGGAUCACCCAUGUUAGAAGGCUGCGUCAAACAGCGAAAGGUACGC	52.4 nM	91.6 nM		
GGUCGUCACAUAUACAUGAGGAUCACCCAUGUCAAAAGACAUGAGGAUAUGGAUCCUAAUUGGAUCCAGAAGGCAUGGACGACC			986 nM	47.3 nM
UUAGAAAGGUUAGGAUAUUAAUUAUUGUAUAGUAUGAUCUACAUGAGGAUCACCCAUGUUAAAUAUAAGAAGGAACGUUAGAUU	57.1 nM	54.8 nM		
AAUCCACAUGAGGAUCACCCAUGUCAGGAUAUGAACGGUCUGGCACCGUGGGUUCCUGUUGACCGUCAGAAGGGACAAGGGCCC	5.69 nM	7.72 nM		
UGCGUUAAGCCCUUAAGUCGUCAACAUGAGGAUCACCCAUGUAGAAGGCAGCGGACGCAGCCGGCUGAGGAUAUACAUGUAGGU	7.9 nM	10.5 nM		
UUGAUGUCAUCAGGAUAUAGUAUUUAAGACAUAUCUUCUUUCAAACAUGAGGAUCACCCAUGUCGCUAGAAGGGAUGAAUGAUU	16.6 nM	14.4 nM		
GGUACCCUGGUUCUUCAAAAUACAUGAGGAUCACCCAUGUACUAGGAUAUCGCGCGAACCCUCGCUGAGAAGGAGUCGAUGGGC	22 nM	23.4 nM		
AGAAAGUGAGGAUAUACAUGAGGAUCACCCAUGUAGAACGAGAGUUAUAAAAAUGGAAGUAGAAGGCGCAAAAG	37.1 nM	37.2 nM		
GUAGCAUACCGAGGAUAUUCAGGGCGUGGAUAUACAUGAGGAUCACCCAUGUGGCGGAAGCCUAGGGAGAAGGCGGGAUGCUAC			22.3 nM	15.5 nM
GGUUGGCGAGGAUAUACAUGAGGAUCACCCAUGUGGUCCUGUGGCUGGUCUUAACUUUGUAGAAGGCGCGGGUC	66 nM	82.8 nM		
UGUCGGAGCAGAGGAUAUACAUGAGGAUCACCCAUGUAAAUGGAAGAAGACUGGAAACAGUCAAUGUAGAAGGCUGCUCCGACA	125 nM	694 nM		
AUCCGGGCCCAGAAGGUGCCAGCGAGAGCUGCACAUGAGGAUCACCCAUGUUGUCGGUGACGACGCAAGGAUAUGGGCCCGGAU			24.4 nM	6.89 nM
AAGUCAGCAGGAUAUGCGAUGUUGGGCUAGAUAGCGUGACCACAUGAGGAUCACCCAUGUAGAAGGGCUGGCUA	37.4 nM	43.7 nM		
AUAAGCUCGUCAGGAUAUACAACAUUGUGUAAGCAGUGUGGUAUGAUCACAUGAGGAUCACCCAUGUAGAAGGGACGAGCUUAU	6.9 nM	44.9 nM		
AGGUCAACCACAGGAUAUGGCUAGCAUAGCUAGCCAGAAGGGUGGUCAUAUCCAUGUAAAUACAUGAGGAUCACCCAUGUAUCC			209 nM	79.8 nM
CGACUGUGAGGAUAUGGUGAGUAGUGCCUGAGCGCUGCUCACCAGAAGGCACAUGAGGAUCACCCAUGUAUAGC	41.7 nM	165 nM		

Sequence	apparent Kd [1]	apparent Kd [2]	apparent Kd [3]	apparent Kd [4]
GUGACGAAUGUAGGAUAUGCUGAGGAUAACUCAGCAGAAGGACAUGAGGAUCACCCAUGUACUAAUAGUGAUAAUAAACGUCAC	14.8 nM	82.5 nM		
ACAAAUCGAGGAUAUACAUGAGGAUCACCCAUGUGGAGUCCACUGCGCGGUUCUCAGCGUAGAAGGCGAAAACA	46.3 nM	89.8 nM		
CUUUUGUGAGGAUAUUCGUAGUAGGGUCAUGGCACUAUUACGGAGAAGGCACAUGAGGAUCACCCAUGUACCUU	15.1 nM	26.4 nM		
AAUAUGUUGCAGAAGGUUAUUUUUAUAACGUGCCACUUGACAUGAGGAUCACCCAUGUAAUUGAUGAAGGAUAUGCAAUAUAUU	6.46 nM	6.34 nM		
GAAUAAUUGAUCCAAUAUAACAACAUGAGGAUCACCCAUGUGCAGGAUAUCGUGUGUGUUAUAUACGAGAAGGGCAAGAACUGU	729 nM	594 nM		
AGUUUCUCCGCAGGAUAUGUGCUCUUUAUCACAUGAGGAUCACCCAUGUCAGCCUACACGGCGAGACAGAAGGGUGGUGAUGCC			88.6 nM	81.2 nM
UGAUAGCACAGAGGAUAUGCGUAGUGUUAUCUCUACAUGAGGAUCACCCAUGUAGAAGGCUGUGCUAUCUAAGUCGGAAACGAU	6.19 nM	9.86 nM		
CAGCGAAAGUAGAAGGCAGUACUGAUACAGUACUGAGGAUAUACAUGAGGAUCACCCAUGUCCUUCAGCUGGAAAUAAAUAAAA	5.9 nM	50.9 nM		
AUUAUUUUGUAGAAGGACGACUAUUAAUUUUUCGUAGGAUAUACUAUUUACAUGAGGAUCACCCAUGUUUAAAUGGAACAAUGU	9.32 nM	10.4 nM		
GCUGUCGCAUGAGGAUAUGGUCAGGUUUCCUGACCAGAAGGCAUGUCGAUAGACAUGAGGAUCACCCAUGUAGUAAAGACAGCA			855 nM	66.1 nM
AAAUUUAACGAAGGAUAUGGUUACAUGAGGAUCACCCAUGUGUGCCUUGUGAUGCUGAUUAAGUUCCAGAAGGUCGUAUACAUA	84.8 nM	234 nM		
CGGGUAUAUCGAGGAUAUAAGUCUAGGACAUGAGGAUCACCCAUGUAUGUCUUAGAAGGCGAUAUACCCAGCCUGUUACAGGCA			31 nM	6.37 nM
GCCGUACAUGAGGAUCACCCAUGUCAGGAUAUUUAGCACUCGGAAUUUCCGAGAGGUCAAAGAAGGGACAUUGC	17.5 nM	26.9 nM		
UAUAUAUAGUAAGGAUAUGUAAUUAUUUUAUGAACAGAAGGUACUGACAUGAGGAUCACCCAUGUUUUAGUGUGGGCAUGUAGA	82.9 nM	119 nM		
UGGCGCAUGUGAGGAUAUAGUGGGUAGUAACUACUAGAAGGUACAUGAGGAUCACCCAUGUACUUGGGUUUGUCAGGAACUCCU	6.57 nM	8.33 nM		
GUACGUGGACAGAAGGUGACAUGAGGAUCACCCAUGUUAGCUCGGGUACGAGCGAUCCGCGUGAUUGAGGAUAUGUCUGCGGGC	39.7 nM	59 nM		
UGUCGGAGCAGAGGAUAUUACAUGAGGAUCACCCAUGUAUGAACCAAUAGCUGGAAACAGCAAUCUAAGAAGGCUGCUCCGACA	4.47 nM	4.34 nM		
AAAAAGUCAGGAUAUGUAGCAAAAGGUGAUCAAAAAAAGCUACAGAAGGGACAUGAGGAUCACCCAUGUAAAAA	262 nM	336 nM		
GUAUAGAUUACAUGAGGAUCACCCAUGUCAGAACGGGUAAUCAGAAGGUAUUAUUAGAGAAAGGGUAAGGAUAUGAUUUUAUAU			598 nM	389 nM
AGAAACUACGAGAAGGACAUAUGAUUAAGACUAAACAUGAGGAUCACCCAUGUAGGAUAUCGUAGUUUCAGGAUCGUGAGAUCA	7.27 nM	20.1 nM		
UAUGUAUUCGUAGGAUAUCCGUUAAAACCGUGUGGAGAAGGACGAACAUGAGGAUCACCCAUGUAUCAUGGUGUAGACAAUUUU	170 nM	460 nM		
CGAGUUUUUGAGAAGGCAUAUUAUAAUAGUGUCCAUGUUUACAUGAGGAUCACCCAUGUUUAGUAUGAGGAUAUCAGUAUGUCG	8.01 nM	11.1 nM		
UAUAUGUCAGGAUAUCGAUUGGAAUGGAAUUCGGUUCUGGUUGAGAAGGGACAUGAGGAUCACCCAUGUUUUUC	27.6 nM	84.4 nM		
